A word on the GI50: it is the concentration that inhibits growth by half. A higher GI50 goes with lower sensitivity of the cells. The Ki is a measure of affinity in units of concentration, obtained from inhibition or displacement. Read a low Ki as higher affinity.

Structures are written as SMILES. Active and inactive are the calls of the source. No cut-off for these calls is given here.

The target in experiment [1] is Cyclin-dependent kinase 9 (Homo sapiens) (UniProt P50750). Put plainly: Inhibition of CDK9 in human HCT116 cells assessed as reduction in Mcl-1 protein level at GI50 after 24 hrs by Western blot analysis. Format: cell-based. As to conditions: HCT-116. Background: A western blot detects proteins with antibodies after separation by electrophoresis.
Cyclin-dependent kinase 9 (Homo sapiens), sequence (P50750 whole entry): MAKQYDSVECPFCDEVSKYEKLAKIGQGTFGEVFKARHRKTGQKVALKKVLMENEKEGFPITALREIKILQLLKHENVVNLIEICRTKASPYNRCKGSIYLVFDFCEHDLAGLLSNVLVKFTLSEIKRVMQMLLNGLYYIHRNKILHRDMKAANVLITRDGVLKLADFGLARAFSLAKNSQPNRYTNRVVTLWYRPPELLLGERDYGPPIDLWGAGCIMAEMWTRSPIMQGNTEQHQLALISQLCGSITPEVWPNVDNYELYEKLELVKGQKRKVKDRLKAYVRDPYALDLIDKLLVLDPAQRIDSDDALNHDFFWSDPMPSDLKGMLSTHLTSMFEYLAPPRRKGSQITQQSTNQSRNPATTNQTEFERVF
Experiment [2] has as its system HCT-116. Put plainly: Induction of apoptosis in human HCT116 cells assessed as early apoptosis cells at 5 times GI50 after 24 hrs by AnnexinV/PI staining-based flow cytometry. In kind it is functional. Put shortly: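 HCT-116 cells were treated for 24 h alongside a DMSO control, stained with annexin V/PI and analysed by flow cytometry. Early apoptotic cells were scored as AnnV+/PI−, and late apoptotic cells as AnnV+/PI+. Values are mean ± s.d.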
Background: Flow cytometry measures light scatter and fluorescence of single cells or particles in a stream.

Experiment [3] deals with MCF7. Put plainly: Cytotoxicity against human MCF7 cells after 48 hrs by MTT assay. In kind it is functional. As to conditions: MCF7, 48 h.
Experiment [4] has as its system HCT-116. Put plainly: Induction of apoptosis in human HCT116 cells assessed as caspase-3 activation at GI50 after 24 hrs. In kind it is functional, cell-based. Put shortly:
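HCT-116 cells exposed for 24 h at the respective GI₅₀ or 5×GI₅₀ concentration, with a DMSO control, then assayed for caspase-3 activity. Data are mean ± s.d. of two independent experiments, and significance versus DMSO was set at p <0.05.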

For experiment [5], the target named is Cyclin-dependent kinase 9 (Homo sapiens) (UniProt P50750). Nature of the experiment: Inhibition of CDK9 in human HCT116 cells assessed as reduction in MDM2 protein level at GI50 after 24 hrs by Western blot analysis. In kind it is cell-based. As to conditions: HCT-116.
In experiment [6] the target is CDK9/cyclin T1 (Homo sapiens, UniProt P50750). Nature of the experiment: Inhibition of CDK9/CyclinT1. Format: protein-complex assay.
CDK9/cyclin T1, sequence (O60563 whole entry): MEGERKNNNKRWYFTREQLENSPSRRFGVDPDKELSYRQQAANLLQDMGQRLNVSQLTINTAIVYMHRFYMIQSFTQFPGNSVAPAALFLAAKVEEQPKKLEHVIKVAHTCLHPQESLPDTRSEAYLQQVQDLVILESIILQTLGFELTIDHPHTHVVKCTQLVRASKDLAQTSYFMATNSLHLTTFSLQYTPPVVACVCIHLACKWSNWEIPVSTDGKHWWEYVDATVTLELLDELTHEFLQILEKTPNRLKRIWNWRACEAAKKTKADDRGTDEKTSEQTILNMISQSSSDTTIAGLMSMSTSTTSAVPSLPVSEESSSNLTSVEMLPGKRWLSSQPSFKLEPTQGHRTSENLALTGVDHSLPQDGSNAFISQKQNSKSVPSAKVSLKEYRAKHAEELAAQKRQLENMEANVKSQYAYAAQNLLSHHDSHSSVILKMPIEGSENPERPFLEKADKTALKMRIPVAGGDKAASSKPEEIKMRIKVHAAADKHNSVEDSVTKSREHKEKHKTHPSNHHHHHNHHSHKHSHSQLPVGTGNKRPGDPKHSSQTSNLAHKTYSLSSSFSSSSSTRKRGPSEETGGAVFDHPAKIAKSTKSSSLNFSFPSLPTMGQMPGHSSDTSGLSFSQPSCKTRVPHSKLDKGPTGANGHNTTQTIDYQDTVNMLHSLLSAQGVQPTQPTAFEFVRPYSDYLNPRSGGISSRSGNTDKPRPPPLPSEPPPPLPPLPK
CDK9/cyclin T1, sequence (P50750 whole entry): as the sequence (P50750 whole entry) above
For experiment [7], the system named is HCT-116. Put plainly: Cytotoxicity against human HCT116 cells after 48 hrs by MTT assay. The following applies: HCT-116, 48 h. Format: functional. (Tetrazolium dyes change colour on reduction, which living cells bring about.)
Experiment [8] concerns the target Cyclin-dependent kinase 9 (Homo sapiens) (UniProt P50750). Put plainly: Inhibition of CDK9-mediated phosphorylation of RNA polymerase 2 at Ser2 in human HCT116 cells at GI50 after 24 hrs by Western blot analysis. Format: cell-based. As to conditions: HCT-116. The essentials:
(§1)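 Western blot of HCT-116 cells after 24 h treatment across a concentration series, probing RNAPII CTD pSer-2 with β-actin as the internal loading control.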

The target of experiment [9] is Cyclin-dependent kinase 2/cyclin A (Homo sapiens) (UniProt P24941+P20248+P78396). Put plainly: Inhibition of CDK2/Cyclin A. In kind it is protein-complex assay.
The subject of experiment [10] is HCT-116. Nature of the experiment: Cell cycle arrest in human HCT116 cells at 5 times GI50 after 24 hrs by AnnexinV/PI staining-based flow cytometry. In kind it is functional.
Experiment [11] has as its target Cyclin-dependent kinase 9 (Homo sapiens) (UniProt P50750). Nature of the experiment: Inhibition of CDK9-mediated phosphorylation of RNA polymerase 2 at Ser2 in human HCT116 cells after 24 hrs by Western blot analysis. Format: cell-based. The following applies: HCT-116. The essentials:
as §1

Experiment [12] deals with HCT-116. Nature of the experiment: Induction of apoptosis in human HCT116 cells assessed as at 5 times GI50 after 24 hrs by AnnexinV/PI staining-based flow cytometry.
Experiment [13] concerns HCT-116. Put plainly: Cell cycle arrest in human HCT116 cells assessed as accumulation at G2/M phase at 5 times GI50 after 24 hrs by […]PI staining-based flow cytometry. Format: functional.
Experiment [14] has as its system MCF7. Put plainly: Ratio of DRB GI50 to compound GI50 for human MCF7 cells. Format: functional.
Experiment [15] relates to HCT-116. Nature of the experiment: Ratio of DRB GI50 to compound GI50 for human HCT116 cells. In kind it is functional.

Turning to `Cc1nc2cc(Cl)c(Cl)cc2n1C1CCCC1`, the inhibition result in experiment [1], in [5] and in [8] was “Active” throughout. In experiment [2], the Activity was greater than 17%. The 50% growth inhibitory concentration (GI50) in experiment [3] amounted to 40 µM; in experiment [7], 13 µM. In [4], the result was Active. This compound registered an inhibition constant Ki in experiment [6] of 1.51 µM. In addition, the inhibition result in experiment [9] was “inactive”. Also, the result in experiment [10] was inactive. Further, the inhibition entry in experiment [11] was “Dose-dependent effect”.

As for `C[S+]([O-])c1nc2cc(Cl)c(Cl)cc2n1C1CCCC1` (stereo not drawn), the GI50 in [3] and in [7] was 0.5 µM each time. The result in experiment [4] was Active. In addition, in [12], the Activity is given as less than 7%. This compound also registered a Ki in [6] greater than 5 µM. Also, the outcome in experiment [10] was inactive.

As for `CC(C)n1c(C(F)(F)F)nc2cc(Cl)c(Cl)cc21`, the results for the GI50 in [3] and in [7] were 70.5 µM and 81.9 µM, respectively.

Consider `O=[N+]([O-])c1ccccc1Cn1c(C(F)(F)F)nc2cc(Cl)c(Cl)cc21`, for which the concentration for 50% growth inhibition (GI50) in [3] is 1.5 µM; in [7], 5.9 µM.

In the case of `Clc1cc2nc(-c3ccccc3Cl)[nH]c2cc1Cl`, the GI50 in experiment [3] was determined as 22 µM; in [7], 23 µM.

`CC(C)c1nc2cc(Cl)c(Cl)cc2n1C1CCCC1`: the GI50 was determined as 43 µM in experiment [3] and 9 µM in experiment [7]. In addition, in experiment [6], the affinity, expressed as Ki, was 3.33 µM. The inhibition result in [9] was “inactive”.

Consider `O=[N+]([O-])c1ccc(Cn2c(C(F)(F)F)nc3cc(Cl)c(Cl)cc32)cc1`, for which the figures for the 50% growth inhibitory concentration (GI50) in [3] and in [7] were 97.3 µM and 81.6 µM, respectively.

For `Nc1cccc(Cn2c(C(F)(F)F)nc3cc(Cl)c(Cl)cc32)c1`, the concentration for 50% growth inhibition (GI50) in [3] turned out to be 77.5 µM; in experiment [7], 22.6 µM.

Consider `CC(C)c1nc2cc(Cl)c(Cl)cc2[nH]1`, for which the 50% growth inhibitory concentration (GI50) amounted to 57 µM in [3] and 52 µM in [7].

Consider `OC[C@H]1O[C@@H](n2cnc3cc(Cl)c(Cl)cc32)[C@H](O)[C@@H]1O` [DICHLORORIBOBENZIMIDAZOLE], for which the Activity in [2] is on record as 20%. Besides, the GI50 was 36 µM in [3] and 25 µM in experiment [7]. The result in experiment [4] and in experiment [13] was Active.

As for `Cc1cc2nc[nH]c2cc1C` [DIMEDAZOL], the GI50 in experiment [3] turned out to be 20 µM; in [7] it was 51 µM.

Turning to `FC(F)(F)c1nc2cc(Cl)c(Cl)cc2n1CC1CC1`, the concentration for 50% growth inhibition (GI50) in experiment [3] stood at 60.2 µM; in experiment [7] it was 61.3 µM.

With `CSc1nc2cc(Cl)c(Cl)cc2n1C1CCCC1`, the values for the concentration for 50% growth inhibition (GI50) in experiment [3] and in [7] were 3.9 µM and 2.9 µM, respectively. In experiment [6], this compound gave an inhibitory constant (Ki) greater than 5 µM.

For the compound `CCc1nc2cc(Cl)c(Cl)cc2[nH]1`, the results for the 50% growth inhibitory concentration (GI50) in [3] and in experiment [7] were 48 µM and 46 µM, respectively.

`FC(F)(F)c1ccc(Cn2c(C(F)(F)F)nc3cc(Cl)c(Cl)cc32)cc1`: the GI50 was 17 µM in experiment [3] and 19 µM in experiment [7].

Turning to `CCc1nc2ccccc2n1[C@@H]1O[C@H](CO)[C@@H](O)[C@H]1O`, the GI50 in [3] worked out at 71.3 µM; in [7], 70.6 µM.

For the compound `Cc1cc2nc(C(F)(F)F)[nH]c2cc1C`, the figures for the concentration for 50% growth inhibition (GI50) in experiment [3] and in [7] were 17 µM and 56 µM, respectively.

Consider `C=CCn1c(C(F)(F)F)nc2cc(Cl)c(Cl)cc21`, for which the results for the GI50 in experiment [3] and in [7] were 87 µM and 89.2 µM, respectively.

As to `Cc1nc2cc(Cl)c(Cl)cc2[nH]1`, the GI50 in [3] is 28 µM; in experiment [7] it was 51 µM.

Regarding `Cn1c(C(F)(F)F)nc2cc(Cl)c(Cl)cc21`, the results for the concentration for 50% growth inhibition (GI50) in experiment [3] and in experiment [7] were 39 µM and 56 µM, respectively.

Take `Fc1ccccc1-c1nc2cc(Cl)c(Cl)cc2[nH]1`: the GI50 in [3] came out at 47.5 µM; in [7], 56.5 µM.

For the compound `FC(F)(F)c1nc2cc(Cl)c(Cl)cc2n1Cc1ccccc1`, the figures for the concentration for 50% growth inhibition (GI50) in experiment [3] and in experiment [7] were 8.7 µM and 8.6 µM, respectively.

Turning to `Clc1cc2nc[nH]c2cc1Cl`, the concentration for 50% growth inhibition (GI50) is 73 µM in experiment [3] and 66 µM in experiment [7].

As to `FC(F)(F)c1nc2cc(Cl)c(Cl)cc2n1C1CCCC1`, the 50% growth inhibitory concentration (GI50) in experiment [3] is 21 µM; in experiment [7] it was 22 µM.

As to `COc1cc2ncn([C@@H]3O[C@H](CO)[C@@H](O)[C@H]3O)c2cc1OC`, the GI50 in [3] and in experiment [7] was greater than 100 µM in each case.

For the compound `O=[N+]([O-])c1cccc(Cn2c(C(F)(F)F)nc3cc(Cl)c(Cl)cc32)c1`, the results for the 50% growth inhibitory concentration (GI50) in experiment [3] and in [7] were 60 µM and 22.8 µM, respectively.

As to `CCn1c(C(F)(F)F)nc2cc(Cl)c(Cl)cc21`, the GI50 turned out to be 72.9 µM in experiment [3] and 95.3 µM in [7].

`CCc1nc2cc(Cl)c(Cl)cc2n1C1CCCC1`: the GI50 in experiment [3] came to 52 µM; in experiment [7] it was 38 µM.

As for `FC(F)(F)c1cccc(Cn2c(C(F)(F)F)nc3cc(Cl)c(Cl)cc32)c1`, the GI50 in experiment [3] is 68 µM; in experiment [7] it was 50.5 µM.

`FC(F)(F)c1nc2cc(Cl)c(Cl)cc2[nH]1`: the GI50 in [3] was determined as 6 µM; in [7], 7 µM. Moreover, the RatioGI50 is reported as 6 in experiment [14] and 3.5 in experiment [15].

`Nc1ccccc1Cn1c(C(F)(F)F)nc2cc(Cl)c(Cl)cc21`: the 50% growth inhibitory concentration (GI50) in experiment [3] was found to be 55.6 µM; in experiment [7], 26.1 µM.

Turning to `CS(=O)(=O)c1nc2cc(Cl)c(Cl)cc2n1C1CCCC1`, the 50% growth inhibitory concentration (GI50) in experiment [3] and in experiment [7] was 0.6 µM in each case. The result in [4] was Active. Moreover, the Activity in experiment [12] is less than 7%. For the same compound, the Ki in experiment [6] was greater than 5 µM. Further, in experiment [10], the result was inactive.

Turning to `OC[C@H]1O[C@@H](n2cnc3cc(F)c(F)cc32)[C@H](O)[C@@H]1O`, the 50% growth inhibitory concentration (GI50) stood at 57.9 µM in experiment [3] and 67 µM in [7].

In the case of `Clc1cc2ncn(C3CCCC3)c2cc1Cl`, the GI50 in experiment [3] stood at 42 µM; in [7], 37 µM.
